Experimental data published in ChEMBL document CHEMBL1121627, “Structure--activity relationships in a series of novel 3,4-dihydro-4-oxopyrimido[4,5-b]quinoline-2-carboxylic acid antiallergy agents” (1980).
Activity calls are given as the source filed them.

Columns and labels:
Rattus norvegicus [1] = experiment: Antiallergic activity against reagin induced passive cutaneous anaphylaxis reaction in rats upon intravenous administration.; assay type: functional
In short: (§1)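 Rat passive cutaneous anaphylaxis. Just before challenge, controls for antihistamine, antiserotonin or nonspecific blockade are given intradermally: 60 µg histamine dihydrochloride and 0.5 µg serotonin-creatinine sulfate. Challenge is iv, 5 mg egg albumin with 2.5 mg Evan's Blue, given immediately after iv drug or 5 min after oral drug. Site scores are summed per group of 5 or 7 and expressed as % inhibition versus control. ED50 is taken from a by-eye dose-response curve, or from least-squares regression when n is larger.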

Rattus norvegicus [2] = experiment: The compound was evaluated for antiallergic activity against reagin induced passive cutaneous anaphylaxis reaction in rats upon peroral administration, at this dose the compound tested was found inactive, and is highly active at the same dose if ad ministered in solution of pH >/=10; assay type: functional; details: po; in short: as §1
Rattus norvegicus [3] = experiment: The compound was evaluated for antiallergic activity against reagin induced passive cutaneous anaphylaxis reaction in rats upon peroral administration; highest dose at which the compound was tested and found inactive; assay type: functional; details: po; in short: as §1
Rattus norvegicus [4] = experiment: Antiallergic activity against reagin induced passive cutaneous anaphylaxis reaction in rats upon peroral administration.; assay type: functional; details: po; in short: as §1
Rattus norvegicus [5] = experiment: The compound was evaluated for antiallergic activity against reagin induced passive cutaneous anaphylaxis reaction in rats upon peroral administration, pH dependent, more active when administered in solution of pH>/=10; assay type: functional; details: po; in short: as §1
Rattus norvegicus [6] = experiment: The compound was evaluated for antiallergic activity against reagin induced passive cutaneous anaphylaxis reaction in rats upon peroral administration; at this dose the compound tested was found inactive; assay type: functional; details: po; in short: as §1
Rattus norvegicus [7] = experiment: The compound was evaluated for antiallergic activity against reagin induced passive cutaneous anaphylaxis reaction in rats upon peroral administration. at this dose the compound tested was found inactive; assay type: functional; details: po; in short: as §1
Rattus norvegicus [8] = experiment: The compound was evaluated for antiallergic activity against reagin induced passive cutaneous anaphylaxis reaction in rats upon peroral administration, the dose at which the compound was tested and found inactive; assay type: functional; details: po; in short: as §1
Cavia porcellus = experiment: Bronchoconstrictive effect of histamine aerosol in conscious guinea pigs at an iv dose of 30 mg/kg; Bronchoconstrictive effect is unaltered; assay type: functional, organism-based; set-up: dose 30 mg/kg
Rattus norvegicus [9] = experiment: Inhibition of plasma histamine release induced by antigen challenge in rats assively sensitized with homologus antisera at an iv dose of 0.1 mg/kg; assay type: functional

Row | Compound | ED50 (Rattus norvegicus [1]) | ED50 (Rattus norvegicus [4]) | also measured
1 | CCOC(=O)c1nc(O)c2cc3cc(O)c(OC)cc3nc2n1 | 0.001 mg/kg |  | ED50 (Rattus norvegicus [2]): > 10 mg/kg
2 | CCc1nc(O)c2cc3cc(OC)c(OC)cc3nc2n1 | 3 mg/kg |  | ED50 (Rattus norvegicus [3]): > 60 mg/kg
3 | COc1cc2cc3c(O)nc(C(=O)OCCO)nc3nc2cc1OC | < 0.03 mg/kg | 10 mg/kg | 
4 | CCOC(=O)c1nc(O)c2cc3cc(O)ccc3nc2n1 | 0.7 mg/kg |  | ED50 (Rattus norvegicus [5]): 10 mg/kg
5 | COc1cc2cc3c(O)nc(C(N)=O)nc3nc2cc1OC | 3 mg/kg | 30 mg/kg | 
6 | CCNC(=O)c1nc(O)c2cc3cc(OC)c(OC)cc3nc2n1 | 3 mg/kg |  | 
7 | COc1cc2cc3c(O)ncnc3nc2cc1OC | 3 mg/kg |  | 
8 | O=C(O)c1nc(O)c2cc3cc(O)ccc3nc2n1 | 0.01 mg/kg |  | ED50 (Rattus norvegicus [2]): > 10 mg/kg
9 | COc1cc2cc3c(O)nc(C(=O)[O-])nc3nc2cc1OC.[Na+] | 0.005 mg/kg | 10 mg/kg | 
10 | CCCCOc1cc2nc3nc(C(=O)OCC)nc(O)c3cc2cc1OCC | 0.3 mg/kg | 5 mg/kg | 
11 | CNC(=O)c1nc(O)c2cc3cc(OC)c(OC)cc3nc2n1 | 3 mg/kg |  | 
12 | CCOC(=O)c1nc(O)c2cc3ccc(OC)cc3nc2n1 | 0.8 mg/kg | 10 mg/kg | 
13 | CCCCOC(=O)c1nc(O)c2cc3ccccc3nc2n1 | 0.06 mg/kg | 30 mg/kg | 
14 | CCCCOC(=O)c1nc(O)c2cc3cc(O)c(OC)cc3nc2n1 | 0.008 mg/kg |  | ED50 (Rattus norvegicus [5]): 10 mg/kg
15 | CCOC(=O)c1nc(O)c2cc3ccc(OC)c(OC)c3nc2n1 | 0.2 mg/kg | 60 mg/kg | 
16 | NC(=O)c1nc(O)c2cc3ccccc3nc2n1 | 1.3 mg/kg | 60 mg/kg | 
17 | CCNC(=O)c1nc(O)c2cc3ccccc3nc2n1 | 3 mg/kg |  | 
18 | COc1cc2cc3c(=O)[nH]c(=O)[nH]c3nc2cc1OC | 3 mg/kg |  | 
19 | CCOC(=O)c1nc(O)c2cc3cc(OC)c(OCC)cc3nc2n1 | 0.007 mg/kg | 2 mg/kg | 

Row | Compound | ED50 (Rattus norvegicus [1]) | ED50 (Rattus norvegicus [4]) | also measured
20 | CCCCOC(=O)c1nc(O)c2cc3cc(OC)c(OC)cc3nc2n1 | 0.003 mg/kg | 10 mg/kg | 
21 | COc1cc2cc3c(O)nc(C)nc3nc2cc1OC | 0.4 mg/kg | 1 mg/kg | 
22 | CCOC(=O)c1nc(O)c2cc3cc(OCc4ccccc4)c(OC)cc3nc2n1 | 3 mg/kg |  | ED50 (Rattus norvegicus [6]): > 10 mg/kg
23 | CCOC(=O)c1nc(O)c2cc3cc(OCC)c(OCc4ccccc4)cc3nc2n1 | 0.9 mg/kg |  | ED50 (Rattus norvegicus [6]): > 30 mg/kg
24 | CCOC(=O)c1nc(O)c2cc3cc(OC)c(OCc4ccccc4)cc3nc2n1 | 0.8 mg/kg |  | ED50 (Rattus norvegicus [7]): > 30 mg/kg
25 | CCOC(=O)c1nc(O)c2cc3cc(OCC)c(OCC)cc3nc2n1 | 0.01 mg/kg | 1 mg/kg | 
26 | CCOC(=O)c1nc(O)c2cc3cc(OC)c(OC)c(OC)c3nc2n1 | 0.8 mg/kg | 10 mg/kg | 
27 | CCOC(=O)c1nc(O)c2cc3c(Cl)cccc3nc2n1 | 0.2 mg/kg | 30 mg/kg | 
28 | CCOC(=O)c1nc(O)c2cc3cc([S+](C)[O-])ccc3nc2n1 (centres undefined) | 0.2 mg/kg | 30 mg/kg | 
29 | CCOC(=O)c1nc(O)c2cc3cc(OC)c(O)cc3nc2n1 | 1 mg/kg |  | ED50 (Rattus norvegicus [2]): > 3 mg/kg
30 | COc1cc2cc3c(O)nc(C(=O)NO)nc3nc2cc1OC | < 3 mg/kg |  | ED50 (Rattus norvegicus [3]): > 60 mg/kg
31 | CCOC(=O)Cn1c(C(=O)OCC)nc2nc3cc(OC)c(OC)cc3cc2c1=O | 3 mg/kg |  | 
32 | COc1cc2cc3c(O)nc(C(F)(F)F)nc3nc2cc1OC | > 10 mg/kg |  | 
33 | CCOC(=O)c1nc(O)c2cc3cc4c(cc3nc2n1)OCCO4 | 1 mg/kg |  | 
34 | COc1cc2nc3nc(C(=O)O)nc(O)c3cc2cc1O | < 0.01 mg/kg |  | ED50 (Rattus norvegicus [2]): > 3 mg/kg
35 | CCOC(=O)c1nc(O)c2c(-c3ccccc3)c3ccccc3nc2n1 | 0.3 mg/kg | 10 mg/kg | 
36 | CCOC(=O)c1nc(O)c2cc3cc(Sc4ccc(OC)cc4)ccc3nc2n1 | 3 mg/kg | 30 mg/kg | 
37 | CCOC(=O)c1nc(O)c2cc3ccccc3nc2n1 | 0.1 mg/kg | 3 mg/kg | 
38 | CCOC(=O)c1nc(O)c2cc3ccc(F)cc3nc2n1 | 0.3 mg/kg | 30 mg/kg | 

Row | Compound | ED50 (Rattus norvegicus [1]) | ED50 (Rattus norvegicus [4]) | also measured
39 | COc1cc2cc3c(O)nc(C(C)=O)nc3nc2cc1OC | 2 mg/kg |  | ED50 (Rattus norvegicus [3]): > 10 mg/kg
40 | CCOC(=O)CCCn1c(C(=O)OCC)nc2nc3cc(OC)c(OC)cc3cc2c1=O | 0.1 mg/kg |  | ED50 (Rattus norvegicus [8]): > 10 mg/kg
41 | CCOC(=O)c1nc(O)c2cc3cc(OC)ccc3nc2n1 | 0.03 mg/kg | 20 mg/kg | 
42 | CCOC(=O)c1nc(O)c2cc3cc(Cl)ccc3nc2n1 | 0.4 mg/kg | 30 mg/kg | 
43 | O=C([O-])c1cc(=O)c2c(OCC(O)COc3cccc4oc(C(=O)[O-])cc(=O)c34)cccc2o1.[Na+].[Na+] [CROMOLYN SODIUM] | 0.8 mg/kg |  | ED50 (Rattus norvegicus [8]): > 300 mg/kg
44 | O=C(O)c1nc2nc3ccccc3cc2c(=O)[nH]1 | 0.2 mg/kg | 25 mg/kg | 
45 | COc1cc2cc3c(O)nc(-c4ccccc4)nc3nc2cc1OC | 3 mg/kg |  | 
46 | CCOC(=O)c1nc(O)c2cc3cc(OCC)c(OC)cc3nc2n1 | 0.002 mg/kg | 0.3 mg/kg | 
47 | CCOC(=O)c1nc(O)c2cc3cc(F)ccc3nc2n1 | 0.3 mg/kg | 30 mg/kg | 
48 | CCOC(=O)c1nc(O)c2cc3cc(OCc4ccccc4)ccc3nc2n1 | 0.9 mg/kg | 10 mg/kg | 
49 | CCOC(=O)c1nc(O)c2cc3cc(OC)cc(OC)c3nc2n1 | 0.5 mg/kg | 30 mg/kg | 
50 | CCOC(=O)c1nc(O)c2cc3c(OC)ccc(OC)c3nc2n1 | 0.6 mg/kg | 30 mg/kg | 
51 | CCOC(=O)c1nc(=O)c2cc3cc(OC)c(OC)cc3nc2[nH]1 [PIROLATE] | 0.007 mg/kg | 1 mg/kg | Activity (Cavia porcellus): inactive; inhibition in vivo at 0.1 mg/kg (Rattus norvegicus [9]): 92%
52 | CCOC(=O)c1nc2nc3cc(OC)c(OC)cc3cc2c(=O)n1C | 0.8 mg/kg |  | ED50 (Rattus norvegicus [8]): > 30 mg/kg
53 | CCOC(=O)c1nc(O)c2cc3cc(OC(C)=O)c(OC)cc3nc2n1 | 0.007 mg/kg |  | ED50 (Rattus norvegicus [5]): 10 mg/kg
54 | CCOC(=O)c1nc(O)c2cc3cc4c(cc3nc2n1)OCO4 | 0.5 mg/kg | 30 mg/kg | 
55 | CCOC(=O)c1nc(O)c2cc3cc(SC)ccc3nc2n1 | 0.1 mg/kg | 8 mg/kg | 
56 | CCOC(=O)CNC(=O)c1nc(O)c2cc3cc(OC)c(OC)cc3nc2n1 | 6 mg/kg |  | 
